From PubChem BioAssay
Only some compounds are listed: those with a hit (about 4.7% of all), similar ones and a draw of the others.
VIM-2 inhibitor: VIM-2 metallo-beta-lactamase inhibitors, primary screen, biochemical, epi-absorbance readout, Pseudomonas aeruginosa enzyme. purified VIM-2, nitrocefin hydrolysis, epi-absorbance fluorescence. inhibition, % at 5.6 µM. 0.89% of 290,000 active;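 active = inhibition above the mean of all tested compounds plus 3 SD, cutoff set per screening run, cut at about 7.5% in these data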;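 also: red hydrolysis product quenches plate fluorescence so inhibitors raise well fluorescence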
aSyn 5UTR inh: MLPCN primary screen, SNCA 5' untranslated region; alpha-synuclein 5'UTR reporter, inhibitor activity; inhibition, % (tested at 7.5 µM); 0.82% of 300,000 active; in the data active = inhibition above about 60%;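 also: H4 neuroglioblastoma cells stably carrying SNCA 5'UTR luciferase fusion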
Jurkat NFkB inh: inhibitors of induced NF-kB luciferase reporter, primary screen, TCR NF-kB activation inhibitor project, cell-based, luminescence, uHTS; Jurkat, PMA/ionomycin-induced NF-kB luciferase reporter; inhibition, % at 4 µM; 0.53% of 330,000 active; AID 435003, 2010; in the data active = inhibition above about 50%
Mdm2 MdmX PPI: inhibitors of human Mdm2-MdmX association, primary screen, cell-based, luminescence, split luciferase, SaOS-2, uHTS. Protein Mdm4 (Homo sapiens) + E3 ubiquitin-protein ligase Mdm2 (Homo sapiens), …. SaOS-2 split-luciferase Mdm2/MdmX complementation. inhibition, % at 8 µM. 3% of 330,000 active. AID 485346, 2010;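 active = inhibition of at least 50% at 8 µM in the primary screen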
Target sequence (O15151 whole entry, looked up): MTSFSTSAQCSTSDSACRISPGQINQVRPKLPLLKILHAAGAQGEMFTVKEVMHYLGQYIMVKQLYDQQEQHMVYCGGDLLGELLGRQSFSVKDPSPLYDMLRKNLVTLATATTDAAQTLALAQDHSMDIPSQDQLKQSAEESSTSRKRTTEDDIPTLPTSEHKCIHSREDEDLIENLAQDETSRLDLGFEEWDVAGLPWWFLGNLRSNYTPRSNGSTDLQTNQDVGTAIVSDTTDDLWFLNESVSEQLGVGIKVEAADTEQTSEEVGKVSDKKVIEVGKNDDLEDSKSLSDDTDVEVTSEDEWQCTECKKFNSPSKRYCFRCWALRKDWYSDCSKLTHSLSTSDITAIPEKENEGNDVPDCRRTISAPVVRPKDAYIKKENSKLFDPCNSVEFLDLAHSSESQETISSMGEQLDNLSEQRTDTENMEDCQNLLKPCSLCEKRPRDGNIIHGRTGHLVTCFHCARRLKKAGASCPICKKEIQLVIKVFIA
Target sequence (Q00987 whole entry, looked up): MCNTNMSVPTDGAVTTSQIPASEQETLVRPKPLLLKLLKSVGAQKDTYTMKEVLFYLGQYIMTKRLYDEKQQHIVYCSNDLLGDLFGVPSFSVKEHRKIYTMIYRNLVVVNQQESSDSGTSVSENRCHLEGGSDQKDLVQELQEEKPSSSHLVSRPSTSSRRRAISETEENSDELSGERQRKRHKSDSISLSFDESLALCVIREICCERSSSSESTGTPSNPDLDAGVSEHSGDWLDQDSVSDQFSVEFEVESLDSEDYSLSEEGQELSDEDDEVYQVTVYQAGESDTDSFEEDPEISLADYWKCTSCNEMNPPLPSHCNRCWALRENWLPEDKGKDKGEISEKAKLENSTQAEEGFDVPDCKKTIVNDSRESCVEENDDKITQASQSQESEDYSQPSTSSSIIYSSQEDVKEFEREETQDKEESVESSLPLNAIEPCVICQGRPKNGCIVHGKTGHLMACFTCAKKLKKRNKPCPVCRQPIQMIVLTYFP
IMP-1 inh: IMP-1 metallo-beta-lactamase inhibitors, primary screen, biochemical, epi-absorbance readout, Pseudomonas aeruginosa enzyme | 0.45% of 290,000 active | inhibition, % at 5.6 µM | purified IMP-1, nitrocefin hydrolysis, epi-absorbance fluorescence | AID 1556, 2009 | metallo-beta-lactamase IMP-1 (Pseudomonas aeruginosa);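 active = inhibition above the mean plus 3 SD of all compounds in the same screening run, cut at about 4.5% in these data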
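System: purified recombinant IMP-1 beta-lactamase. Medium: Zinc- and detergent-supplemented HEPES buffer, pH 7.1. Compound: one 5.6 µM dose […]. Schedule: 15 min preincubation plus 25 min reaction at 25 °C. Technique: Epi-absorbance fluorescence, 480 nm excitation, 530 nm emission.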
697 NFkB inh: inhibitors of PMA/ionomycin-induced NF-kB reporter, 697 cells, primary screen, B-cell NF-kB inhibitor project, cell-based, luminescence, uHTS; 697 B-cell NF-kB luciferase reporter, 16 h; inhibition, % at 4 µM; 0.33% of 330,000 active; in the data active = inhibition above about 35%
Mdm2 MdmX conf: Mdm2-MdmX complex disruptors, retested hits, confirmation, luminescence, single concentration | AID 489028, 2010 | inhibition, % at 8 µM | shares compounds with Mdm2 MdmX PPI | Mdm2-MdmX binding, luminescent assay | 55% of 10,000 active; in the data active = inhibition above about 40%
FLuc counter: full-length luciferase signal inhibition, confirmation, counter-screen for Mdm2/MdmX interaction inhibitor project, cell-based, single concentration, SaOS-2. shares compounds with Mdm2 MdmX PPI. SaOS-2 full-length luciferase counterscreen, luminescence. inhibition, % at 8 µM. 77% of 6,200 active;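 active = mean inhibition at 8 µM reaching about 37%, which flags the compound as non-specific, limit read from the data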;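 also: p53-null SaOS-2 cells with luciferase driven by a doxycycline-inducible promoter; compound on cells about two nights before reading with doxycycline added after day one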
Hits are given with their value.

Results for CNC(=O)n1cc(C)c(-c2cccs2)n1 ?
VIM-2 inhibitor: inactive; aSyn 5UTR inh: inactive; Jurkat NFkB inh: inactive; Mdm2 MdmX PPI: inactive; IMP-1 inh: inactive; 697 NFkB inh: inactive

Results for CC(OC(=O)c1cc(S(=O)(=O)N2CCOCC2)ccc1F)C(=O)NC1CCCC1 (configuration not stated) ?
Jurkat NFkB inh: inactive; Mdm2 MdmX PPI: inactive; 697 NFkB inh: inactive

How did CN(C)c1ccc(/C=N/NC(=O)c2ccc(-n3cnnn3)cc2)cc1 do in these assays?
Jurkat NFkB inh: inactive; Mdm2 MdmX PPI: inactive; 697 NFkB inh: inactive

Results for COc1cc(CNC(C)(C)CO)cc(Br)c1OCc1ccc(Cl)cc1Cl ?
VIM-2 inhibitor: inactive; aSyn 5UTR inh: inactive; Jurkat NFkB inh: inactive; Mdm2 MdmX PPI: 55.1; IMP-1 inh: inactive; 697 NFkB inh: inactive; Mdm2 MdmX conf: 40.2; FLuc counter: 101.8

How did O=C(NC1CCN(C(=O)NCc2ccccc2)CC1)c1cccc(F)c1 do in these assays?
VIM-2 inhibitor: inactive; aSyn 5UTR inh: inactive; Jurkat NFkB inh: inactive; Mdm2 MdmX PPI: inactive; IMP-1 inh: inactive; 697 NFkB inh: inactive

What do the screens show for `COc1ccc(CN(C)CC(=O)N(C)CC(=O)Nc2ccccc2Br)cc1F`?
Jurkat NFkB inh: inactive; Mdm2 MdmX PPI: inactive; 697 NFkB inh: inactive

What do the screens show for `COc1cc(Cl)c(C)cc1NC(=O)CCN1C(=O)NC(C)(C)C1=O`?
Jurkat NFkB inh: inactive; Mdm2 MdmX PPI: inactive; 697 NFkB inh: inactive

How did COc1ccc2c(c1)O[C@H](c1ccc3c(c1)OCO3)[C@@H](OC(=O)Nc1cc(OC)c(OC)c(OC)c1)C2=O do in these assays?
VIM-2 inhibitor: inactive; aSyn 5UTR inh: inactive; Jurkat NFkB inh: inactive; Mdm2 MdmX PPI: 61; IMP-1 inh: inactive; 697 NFkB inh: inactive; Mdm2 MdmX conf: 62; FLuc counter: 67

Results for O=C(CCc1nc(-c2ccccc2F)no1)Nc1ccc(Oc2ccccc2)cc1 ?
VIM-2 inhibitor: inactive; aSyn 5UTR inh: inactive; Jurkat NFkB inh: inactive; Mdm2 MdmX PPI: 61; IMP-1 inh: inactive; 697 NFkB inh: inactive; Mdm2 MdmX conf: inactive; FLuc counter: 52

Results for CC(C)N(C(=O)[C@H]1CC(CC(=O)NC(C)(C)C)C(=O)N2CCc3c([nH]c4ccccc34)[C@]12C)C(C)C (some centres not stated) ?
Jurkat NFkB inh: inactive; Mdm2 MdmX PPI: inactive; 697 NFkB inh: inactive

What do the screens show for `CCOC(=O)N1CCN(Cc2nc3ccc([N+](=O)[O-])cc3c(=O)n2-c2ccccc2F)CC1`?
VIM-2 inhibitor: inactive; aSyn 5UTR inh: inactive; Jurkat NFkB inh: inactive; Mdm2 MdmX PPI: 52; IMP-1 inh: inactive; 697 NFkB inh: inactive; Mdm2 MdmX conf: 41; FLuc counter: 75

Results for Cc1ccc(S(=O)(=O)CCC(=O)Nc2nc(-c3ccccn3)cs2)cc1 ?
Jurkat NFkB inh: inactive; Mdm2 MdmX PPI: 67; 697 NFkB inh: inactive; Mdm2 MdmX conf: inactive

How did O=C(CCS(=O)(=O)c1ccc(Cl)cc1)Nc1nc(-c2ccncc2)cs1 do in these assays?
VIM-2 inhibitor: inactive; aSyn 5UTR inh: inactive; Jurkat NFkB inh: inactive; Mdm2 MdmX PPI: 97; IMP-1 inh: inactive; 697 NFkB inh: inactive; Mdm2 MdmX conf: 56; FLuc counter: inactive

Results for COc1ccc2cc(C)c3nnc(SCC(=O)Nc4nc(-c5ccc(F)cc5)cs4)n3c2c1 ?
VIM-2 inhibitor: inactive; aSyn 5UTR inh: inactive; Jurkat NFkB inh: inactive; Mdm2 MdmX PPI: 86; IMP-1 inh: inactive; 697 NFkB inh: inactive; Mdm2 MdmX conf: inactive
